{"source": "ChEMBL document CHEMBL5154717", "about": "“Identification of thiophene-benzenesulfonamide derivatives for the treatment of multidrug-resistant tuberculosis” (Eur J Med Chem, 2022)", "key": {"[1]": {"system": "Mycobacterium tuberculosis", "test": "Antimycobacterial activity against Mycobacterium tuberculosis 14862 clinical isolate measured by MABA assay", "assay_type": "functional", "in_short": "(§1)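 Microplate Alamar Blue assay against replicating M. tuberculosis H37Rv or clinical isolates. MIC is the lowest concentration giving ≥90% reduction in fluorescence relative to the mean of replicate bacterium-only controls.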"}, "[2]": {"target": "Voltage-gated inwardly rectifying potassium channel KCNH2 (Homo sapiens, UniProt Q12809)", "sequence (Q12809 whole entry)": "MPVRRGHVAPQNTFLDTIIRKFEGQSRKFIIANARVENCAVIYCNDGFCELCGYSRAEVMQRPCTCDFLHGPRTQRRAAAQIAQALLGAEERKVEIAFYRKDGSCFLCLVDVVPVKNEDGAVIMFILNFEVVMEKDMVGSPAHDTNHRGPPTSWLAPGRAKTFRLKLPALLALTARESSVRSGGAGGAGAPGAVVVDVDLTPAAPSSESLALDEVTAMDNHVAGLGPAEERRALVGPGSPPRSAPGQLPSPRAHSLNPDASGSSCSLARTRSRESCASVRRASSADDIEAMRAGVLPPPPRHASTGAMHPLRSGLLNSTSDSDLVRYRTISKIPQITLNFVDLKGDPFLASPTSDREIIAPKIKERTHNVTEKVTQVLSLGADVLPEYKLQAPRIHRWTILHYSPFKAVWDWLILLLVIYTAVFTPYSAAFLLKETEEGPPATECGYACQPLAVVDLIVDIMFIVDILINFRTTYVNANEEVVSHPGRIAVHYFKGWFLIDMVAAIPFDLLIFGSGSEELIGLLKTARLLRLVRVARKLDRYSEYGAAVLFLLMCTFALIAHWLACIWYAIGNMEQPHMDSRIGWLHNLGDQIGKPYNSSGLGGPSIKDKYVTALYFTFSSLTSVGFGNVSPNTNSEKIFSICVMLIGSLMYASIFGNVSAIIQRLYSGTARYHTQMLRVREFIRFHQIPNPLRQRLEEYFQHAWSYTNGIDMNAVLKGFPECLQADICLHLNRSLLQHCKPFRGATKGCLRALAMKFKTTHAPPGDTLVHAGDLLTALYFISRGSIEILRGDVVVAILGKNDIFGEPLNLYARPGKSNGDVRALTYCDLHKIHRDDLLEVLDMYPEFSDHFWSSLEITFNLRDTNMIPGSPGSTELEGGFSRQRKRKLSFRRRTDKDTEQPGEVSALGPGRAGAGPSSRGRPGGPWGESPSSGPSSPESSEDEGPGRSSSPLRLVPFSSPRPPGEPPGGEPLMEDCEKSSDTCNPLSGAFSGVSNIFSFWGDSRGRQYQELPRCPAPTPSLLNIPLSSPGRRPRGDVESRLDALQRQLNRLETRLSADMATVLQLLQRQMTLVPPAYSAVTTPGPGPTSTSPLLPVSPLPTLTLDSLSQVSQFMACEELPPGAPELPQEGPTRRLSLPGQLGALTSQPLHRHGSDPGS", "test": "Inhibition of hERG", "assay_type": "toxicity", "in_short": "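Electrophysiological recording of hERG current at 30, 10, 3.0, 1.0 and 0.3 µM, run in duplicate for IC50.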"}, "[3]": {"test": "Cytotoxicity against African green monkey Vero cells measured by MTT assay", "assay_type": "toxicity, cell-based", "settings": "African green monkey (Chlorocebus sabaeus)", "in_short": "(§2)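 Vero, HepG2 and mouse J774A.1 cells grown in RPMI 1640 with 10% FBS. MTT read-out in 96-well format.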"}, "[4]": {"test": "Metabolic stability in human hepatocytes assessed as compound remaining at 1 uM measured by LC-MS/MS analysis", "assay_type": "ADME, cell-based, Hepatocyte", "settings": "read-out: Stability", "in_short": "(§3)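 Compound at 1 µM with hepatocytes at 1 million cells/mL final; human hepatocytes are mixed donor, mouse are male. Incubated at 37 °C in CO2 at ~100 rpm. Sampled at 0, 15, 30, 60, 90 and 120 min, quenched in ice-cold ACN/MeOH with internal standard. Parent remaining measured by LC-MS/MS.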"}, "[5]": {"test": "Selectivity index, Ratio of IC50 for Vero cells over MIC for Mycobacterium tuberculosis H37Rv", "assay_type": "toxicity", "settings": "monkey"}, "[6]": {"system": "Mycobacterium tuberculosis", "test": "Antimycobacterial activity against Mycobacterium tuberculosis 13946 clinical isolate measured by MABA assay", "assay_type": "functional", "in_short": "as §1"}, "[7]": {"test": "Cytotoxicity against mouse J774.A1 cells measured by MTT assay", "assay_type": "toxicity, cell-based", "in_short": "as §2"}, "[8]": {"system": "Mycobacterium tuberculosis", "test": "Antimycobacterial activity against Mycobacterium tuberculosis H37Rv measured by MABA assay", "assay_type": "functional", "in_short": "as §1"}, "[9]": {"test": "Metabolic stability in mouse hepatocytes assessed as compound remaining at 1 uM measured by LC-MS/MS analysis", "assay_type": "ADME, cell-based, Hepatocyte", "settings": "read-out: Stability", "in_short": "as §3"}, "[10]": {"test": "Metabolic stability in human hepatocytes assessed as half-life at 1 uM measured by LC-MS/MS analysis", "assay_type": "ADME, cell-based, Hepatocyte", "in_short": "as §3"}, "[11]": {"target": "T1, Decaprenylphosphoryl-beta-D-ribose oxidase (Mycobacterium tuberculosis (strain ATCC 25618 / H37Rv), UniProt P9WJF1)", "T1 sequence (P9WJF1 whole entry)": "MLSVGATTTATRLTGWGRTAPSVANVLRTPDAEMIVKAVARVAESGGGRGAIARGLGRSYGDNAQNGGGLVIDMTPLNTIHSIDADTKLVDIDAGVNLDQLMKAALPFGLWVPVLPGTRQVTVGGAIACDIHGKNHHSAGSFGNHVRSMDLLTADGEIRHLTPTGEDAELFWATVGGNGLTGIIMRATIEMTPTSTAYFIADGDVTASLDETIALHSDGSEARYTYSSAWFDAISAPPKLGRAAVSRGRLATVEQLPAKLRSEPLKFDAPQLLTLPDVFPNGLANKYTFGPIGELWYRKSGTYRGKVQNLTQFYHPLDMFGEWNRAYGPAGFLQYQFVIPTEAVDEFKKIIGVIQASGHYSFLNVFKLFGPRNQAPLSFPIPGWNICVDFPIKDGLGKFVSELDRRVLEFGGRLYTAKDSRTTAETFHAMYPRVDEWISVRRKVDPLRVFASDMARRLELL", "test": "Inhibition of recombinant Mycobacterium tuberculosis DprE1 measured by resazurin dye based assay", "in_short": "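Resazurin-coupled fluorescence assay at 30 °C. Buffer: 50 mM HEPES pH 7.5, 100 mM NaCl, 1.5% DMSO, 100 µM Tween-20, 50 µM resazurin, 2 µM FAD. DprE1 at 1 µM with 1 mM FPR across inhibitor concentrations. Resorufin read at ex 530/em 595 nm. IC50 from initial velocities plotted against inhibitor concentration.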"}, "[12]": {"test": "Metabolic stability in mouse hepatocytes assessed as half-life at 1 uM measured by LC-MS/MS analysis", "assay_type": "ADME, cell-based, Hepatocyte", "in_short": "as §3"}, "[13]": {"test": "Cytotoxicity against human HepG2 cells measured by MTT assay", "assay_type": "toxicity, cell-based", "in_short": "as §2"}, "J774.A1 [14]": {"system": "J774.A1", "test": "Antimycobacterial activity against Mycobacterium tuberculosis H37Rv infected in mouse J774.A1 cells assessed as change in log10 CFU at 5 ug/ml", "assay_type": "functional", "settings": "dose 5 µg/ml", "in_short": "(§4)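 Mouse J774A.1 macrophages infected with M. tuberculosis H37Rv, test compound at final 10 or 5 µg/mL. Read-out is intracellular log10 CFU; Δlog10 CFU = untreated minus treated. Triplicates in at least three separate experiments.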"}, "[15]": {"system": "Mycobacterium tuberculosis", "test": "Antimycobacterial activity against Mycobacterium tuberculosis H37Rv infected in BALB/c mouse assessed as reduction in log10 CFU in lungs at 100 mg/kg, po administered 5 times a week from day 10 to 30", "assay_type": "functional", "in_short": "(§5)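 Female SPF BALB/c mice, 18–20 g, 6 per group, aerosol-infected with M. tuberculosis H37Rv to deposit 50–100 bacilli per lung. Oral gavage in 0.5% CMC at 25 or 100 mg/kg, 5 days/week from day 10 to day 30; controls get vehicle. Lungs harvested the next day and plated on 7H11 for 3 weeks at 37 °C. Mean log10 CFU compared by Student's t test.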"}, "J774.A1 [16]": {"system": "J774.A1", "test": "Antimycobacterial activity against Mycobacterium tuberculosis H37Rv infected in mouse J774.A1 cells assessed as change in log10 CFU at 10 ug/ml", "assay_type": "functional", "settings": "dose 10 µg/ml", "in_short": "as §4"}, "[17]": {"test": "Toxicity in BALB/c mouse infected with Mycobacterium tuberculosis H37Rv assessed as body weight at 100 mg/kg, po administered 5 times a week from day 10 to 30", "assay_type": "organism-based", "settings": "in vivo", "in_short": "as §5"}, "[18]": {"system": "Mycobacterium tuberculosis", "test": "Antimycobacterial activity against Mycobacterium tuberculosis H37Rv infected in BALB/c mouse assessed as reduction in log10 CFU in lungs at 25 mg/kg, po administered 5 times a week from day 10 to 30", "assay_type": "functional", "in_short": "as §5"}, "[19]": {"test": "Toxicity in BALB/c mouse infected with Mycobacterium tuberculosis H37Rv assessed as body weight at 25 mg/kg, po administered 5 times a week from day 10 to 30", "assay_type": "organism-based", "settings": "in vivo", "in_short": "as §5"}}, "data": [{"smiles": "COC(=O)NC(=O)c1ccsc1NC(=O)c1ccc(S(=O)(=O)N2CCCCC2)cc1", "values": [{"measurement": "MIC", "setting": "[1]", "value": 0.51, "unit": "µg/mL"}, {"measurement": "IC50", "setting": "[2]", "value": 3.3, "unit": "µM"}, {"measurement": "IC50", "setting": "[3]", "value": 3.62, "unit": "µg/mL"}, {"measurement": "remaining at 1 µM", "setting": "[4]", "value": 1, "unit": "%"}, {"measurement": "selectivity ratio", "setting": "[5]", "value": 15}, {"measurement": "MIC", "setting": "[6]", "value": 0.48, "unit": "µg/mL"}, {"measurement": "IC50", "setting": "[7]", "value": 36.9, "unit": "µg/mL"}, {"measurement": "MIC", "setting": "[8]", "value": 0.24, "unit": "µg/mL"}, {"measurement": "remaining at 1 µM", "setting": "[9]", "value": 22.7, "unit": "%"}, {"measurement": "half-life at 1 µM", "setting": "[10]", "value": 4.6, "unit": "min"}, {"measurement": "IC50", "setting": "[11]", "value": 0.221, "unit": "µM"}, {"measurement": "half-life at 1 µM", "setting": "[12]", "value": 14, "unit": "min"}, {"measurement": "IC50", "setting": "[13]", "value": 36.8, "unit": "µg/mL"}]}, {"smiles": "CCOC(=O)NC(=O)c1ccsc1NC(=O)c1ccc(S(=O)(=O)N2CCCC2)cc1", "values": [{"measurement": "MIC", "setting": "[1]", "value": 0.03, "unit": "µg/mL"}, {"measurement": "Activity", "setting": "J774.A1 [14]", "value": 1.19, "unit": "deltalog10CFU"}, {"measurement": "IC50", "setting": "[2]", "value": "> 30", "unit": "µM"}, {"measurement": "IC50", "setting": "[3]", "value": 58.2, "unit": "µg/mL"}, {"measurement": "remaining at 1 µM", "setting": "[4]", "value": 42, "unit": "%"}, {"measurement": "Activity", "setting": "[15]", "value": 4.81, "unit": "log10CFU"}, {"measurement": "selectivity ratio", "setting": "[5]", "value": "> 3640"}, {"measurement": "MIC", "setting": "[6]", "value": 0.057, "unit": "µg/mL"}, {"measurement": "IC50", "setting": "[7]", "value": "> 64", "unit": "µg/mL"}, {"measurement": "MIC", "setting": "[8]", "value": "< 0.016", "unit": "µg/mL"}, {"measurement": "remaining at 1 µM", "setting": "[9]", "value": 49.7, "unit": "%"}, {"measurement": "Activity", "setting": "J774.A1 [16]", "value": 1.29, "unit": "deltalog10CFU"}, {"measurement": "half-life at 1 µM", "setting": "[10]", "value": 24, "unit": "min"}, {"measurement": "Activity", "setting": "[17]", "value": 20.94, "unit": "g"}, {"measurement": "half-life at 1 µM", "setting": "[12]", "value": 29.7, "unit": "min"}, {"measurement": "IC50", "setting": "[13]", "value": 62.9, "unit": "µg/mL"}]}, {"smiles": "NNC(=O)c1ccncc1", "note": "[ISONIAZID]", "values": [{"measurement": "MIC", "setting": "[1]", "value": "> 10", "unit": "µg/mL"}, {"measurement": "Activity", "setting": "[18]", "value": 1.76, "unit": "log10CFU"}, {"measurement": "MIC", "setting": "[6]", "value": 2.46, "unit": "µg/mL"}, {"measurement": "Activity", "setting": "[19]", "value": 20.9, "unit": "g"}, {"measurement": "MIC", "setting": "[8]", "value": 0.019, "unit": "µg/mL"}]}]}
